Common to all, as to conditions: Pichia kudriavzevii
Test [1] concerns the target ATP binding cassette transporter Abc1p (Issatchenkia orientalis) (UniProt Q09GQ4). Description: Inhibition of Candida krusei ABC1 expressed in Saccharomyces cerevisiae isolate ADdelta at 87 nM. The essentials: (§1)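 Agarose disk-diffusion test of S. cerevisiae AD overexpressing C. krusei Abc1p, with the parent AD strain as comparison. Cells were pregrown from YPD overnight into CSM to mid-log at 30°C. They were seeded at OD600 0.008 in CSM with 0.6% agarose, overlaid on CSM agar (pH 7.0). Paper disks carrying set nmol amounts of xenobiotic were applied, and plates were incubated at 30°C for 48 h before reading growth inhibition zones.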

The target is the same in test [2]. The experiment in a line: Inhibition of Candida krusei Abc1p expressed in Saccharomyces cerevisiae isolate AD assessed as reduction of itraconazole MIC at 1 ug after 48 hrs by agarose diffusion assay.
Test [3] shares this target. Description: Inhibition of Candida krusei B2399 Abc1p assessed as reduction of itraconazole MIC at 1 ug after 48 hrs by agarose diffusion assay.
For test [4] the target is unchanged. The experiment in a line: Inhibition of Candida krusei Abc1g expressed in Saccharomyces cerevisiae isolate ADdelta assessed as reduction of itraconazole MIC at 2.5 ug/ml after 48 hrs by checkerboard susceptibility assay. Put shortly: (§2)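 Checkerboard liquid microdilution in CSM (pH 7.0). FLC or ITC MICs of AD/CkABC1g or C. krusei B2399 were measured across a range of milbemycin concentrations. Interaction was expressed as fractional inhibitory concentration index (FICI).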

The target is the same in test [5]. Description: Inhibition of Candida krusei B2399 Abc1p assessed as reduction of itraconazole MIC at 2.5 ug/ml after 48 hrs by checkerboard susceptibility assay. Put shortly:
as §2

The target is the same in test [6]. Description: Inhibition of Candida krusei IF011 Abc1p assessed as reduction of itraconazole MIC at 1 ug after 48 hrs by agarose diffusion assay.
Test [7] shares this target. Description: Inhibition of Candida krusei B2399 Abc1p assessed as reduction of fluconazole MIC at 2.5 ug/ml after 48 hrs by checkerboard susceptibility assay. The essentials: as §2
For test [8] the target is unchanged. Description: Inhibition of Candida krusei Abc1g expressed in Saccharomyces cerevisiae isolate ADdelta assessed as reduction of fluconazole MIC at 2.5 ug/ml after 48 hrs by checkerboard susceptibility assay. The essentials: as §2
Test [9] has the same target. The experiment in a line: Inhibition of Candida krusei ABC1 expressed in Saccharomyces cerevisiae isolate ADdelta at 19 nM. Put shortly:
as §1

Test [10] has the same target. Description: Inhibition of Candida krusei ABC1 expressed in Saccharomyces cerevisiae isolate ADdelta at 46 nM. Put shortly: as §1

SMILES strings stand for the structures. Active and inactive are the calls of the source. The calls are words filed in the database; no cut-off is given here.

Turning to `C[C@@H]1[C@H](O)[C@@H](C)/C=C/C=C/C=C/C=C/C=C/C=C/C=C/[C@H](O[C@@H]2O[C@H](C)[C@@H](O)[C@H](N)[C@@H]2O)C[C@@H]2O[C@](O)(C[C@@H](O)C[C@@H](O)[C@H](O)CC[C@@H](O)C[C@@H](O)CC(=O)O[C@H]1C)C[C@H](O)[C@H]2C(=O)O`, the outcome in test [1] was inactive.

Take `CC1=C[C@H]2C(=O)O[C@H]3C[C@@H](C/C=C(\C)C[C@@H](C)/C=C/C=C(\C)[C@]2(O)[C@H](O)[C@@H]1O)O[C@@]1(CC[C@H](C)[C@@H](C)O1)C3`: the outcome in [2], in test [3], in [4], in [5], in test [6] and in test [7] was Active. In addition, the result in [8] was Active.

With `Nc1nc(=O)[nH]cc1F`, the result in [9] was inactive.

Regarding `CN(C/C=C/C#CC(C)(C)C)Cc1cccc2ccccc12`, the result in [10] was inactive.

For `C/C=C(\C)C(=O)OCC1=C[C@H]2C(=O)O[C@H]3C[C@@H](C/C=C(\C)C[C@@H](C)/C=C/C=C4\CO[C@H]([C@@H]1O)[C@@]42O)O[C@@]1(CC[C@H](C)[C@@H](C)O1)C3`, the outcome in test [2], in [3], in [4], in test [6] and in test [8] was Active. For the same compound, the results for the MIC in test [5] and in test [7] were 0.125 µg/mL and 64 µg/mL, respectively.

The values are drawn from ChEMBL document CHEMBL1649122, “Abc1p is a multidrug efflux transporter that tips the balance in favor of innate azole resistance in Candida krusei” (2009).
